Assay outcomes deposited in PubChem BioAssay by several laboratories.
TMEM16A act = TMEM16A chloride channel activators or potentiators, primary screen, cell-based, HTS. Anoctamin-1 (Mus musculus), Q8BHY3. HEK293 TMEM16A/YFP-H148Q/I152L, iodide quench fluorescence; stronger effect = lower value. B-score at 10 µM. hit rate 0.3% among 340,000;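 active = fluorescence-ratio B-score plate-corrected deviation score at least 3 library SD below zero, with starting fluorescence score within 5 deviations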;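 note: channel opened by trigger with iodide after compound preincubation; score built on the fluorescence ratio of max minus min over baseline; more negative score means more quench and so TMEM16A activation or potentiation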
ANO1 block = TMEM16A chloride channel inhibitors, primary screen, cell-based, HTS | Anoctamin-1 (Mus musculus), Q8BHY3 | HEK293 TMEM16A/YFP iodide influx fluorescence, ionomycin | normalized B-score (activity score, 25-100; higher = stronger inhibition) at 10 µM | hit rate 1.2% among 310,000 | AID 588511, 2011;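 active = ratio plate-corrected score three or more library SD toward inhibition, starting fluorescence score within five deviations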;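 note: score derived from kinetic fluorescence span divided by baseline fluorescence per well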
Kir21 inh = inhibitors of mouse Kir2.1 inward-rectifier potassium channel; B-score at 10 µM; hit rate 0.85% among 310,000; Inward rectifier potassium channel 2 (Mus musculus), P35561; HEK293-Kir2.1, FluxOR thallium flux fluorescence; stronger effect = lower value; AID 1672, 2009;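 active = fluorescence ratio B-score at or below minus 3 SD of library scores, with starting-brightness B-score within 2 SD, cut at about -4.2 in these data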;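 note: channel flux triggered by added potassium and thallium sulfate stimulus; B-score of peak minus minimum fluorescence over baseline after thallium stimulus; more negative B-score means stronger Kir2.1 block with less thallium influx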
SR-BI DiI inh = inhibitors of SR-BI mediated HDL lipid uptake, primary screen, ldlA[mSR-BI] cells, fluorescence, single point; AID 488896, 2010; Scavenger receptor class B member 1 (Mus musculus), Q61009; ldlA[mSR-BI] CHO cells, DiI-HDL uptake fluorescence, 3 h; hit rate 0.96% among 320,000; inhibition, % at 12.5 µM;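 active = mean replicate inhibition of at least 70% and a set share of replicates each scoring 70 or more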;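 note: 0% = median of neutral control wells and 100% = median of positive control wells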
DNA FID counter = compounds displacing fluorescent DNA intercalator, primary screen, artefact control for HCV NS3 helicase inhibitor project, biochemical, FID fluorescence | DNA fluorescent intercalator displacement | inhibition, % at 7.9 µM | hit rate 0.17% among 290,000 | AID 1845, 2009; in the data active = inhibition above about 37%;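 note: 0% = vehicle and 100% = reference compound; higher means more ethidium bromide displaced from hairpin DNA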
SR-BI DiI-HDL act = activators of SR-BI mediated DiI-HDL uptake, primary screen, ldlA[mSR-BI] CHO cells, DiI fluorescence. 3 h; 100 = double the neutral-control signal. activation, % at 12.5 µM. hit rate 0.096% among 320,000. AID 504775, 2011;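 active = mean replicate activation of at least 60% and every replicate at or above 60%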;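 note: 0% = median plate neutral-control signal and 100% = twice that signal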
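Material – SR-BI-overexpressing, LDLR-lacking CHO cells · Medium – BSA-supplemented, HEPES-buffered Ham's F12, pH 7.4 · Doses – single concentration · Times – compound with DiI-HDL co-incubation, 3 h at 37 °C · Measured by – bottom-read fluorescence, 550/595 nm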
TMEM16A reconf = TMEM16A chloride channel inhibitors, confirmation, cell-based, re-confirmation; hit rate 39% among 2,300; shares compounds with ANO1 block; AID 652189, 2013; HEK293 TMEM16A/YFP-H148Q, iodide quench fluorescence; ionomycin added to raise cell calcium; inhibition, % at 10 µM;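 active = mean duplicate percent inhibition, scaled so buffer wells are 0 and the reference blocker 100, over three buffer SD above buffer mean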
HEK293 Ca mobil = calcium mobilization in TMEM16A/YFP HEK293 cells, confirmation, counter-screen for TMEM16A inhibitor project; shares compounds with ANO1 block; Fluo4 calcium mobilization; calcium response (% of ionomycin), % at 10 µM; hit rate 2% among 2,300; AID 652231, 2013;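 active = duplicate-averaged calcium signal over 20% of the ionomycin maximum, relative to buffer baseline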;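 note: each well's signal is peak minus trough fluorescence divided by its pre-addition baseline; 0% = buffer wells and 100% = ionomycin wells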
Parental YFP cnt = iodide YFP quench changes in parental YFP-HEK293, counter-screen for TMEM16A inhibitor project, cell-based. shares compounds with ANO1 block. ionomycin. YFP ratio F(max-min)/F0 at 10 µM. 2,300 tested, under 10 active;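 active = yellow fluorescent protein signal ratio exceeding the buffer control mean by over 5 SD of those controls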;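 note: ratio is mean of duplicate wells from kinetic YFP trace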
ClC-1 inh = ClC-1 chloride channel inhibition, selectivity assay for TMEM16A inhibitor project, cell-based, voltage-dependent ClC-1; CHO ClC-1-YFP, iodide influx fluorescence quench; iodide control reads 0, buffer control 100; shares compounds with ANO1 block; ratio percent, % at 10 µM; 2,300 tested, under 10 active; AID 652236, 2013;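 active = duplicate-mean ratio percent above the mean of iodide-only control wells, which defines zero, plus 5 of their SD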;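 note: higher percent means stronger block of ClC-1 iodide influx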
Target sequence (P35524 whole entry, looked up): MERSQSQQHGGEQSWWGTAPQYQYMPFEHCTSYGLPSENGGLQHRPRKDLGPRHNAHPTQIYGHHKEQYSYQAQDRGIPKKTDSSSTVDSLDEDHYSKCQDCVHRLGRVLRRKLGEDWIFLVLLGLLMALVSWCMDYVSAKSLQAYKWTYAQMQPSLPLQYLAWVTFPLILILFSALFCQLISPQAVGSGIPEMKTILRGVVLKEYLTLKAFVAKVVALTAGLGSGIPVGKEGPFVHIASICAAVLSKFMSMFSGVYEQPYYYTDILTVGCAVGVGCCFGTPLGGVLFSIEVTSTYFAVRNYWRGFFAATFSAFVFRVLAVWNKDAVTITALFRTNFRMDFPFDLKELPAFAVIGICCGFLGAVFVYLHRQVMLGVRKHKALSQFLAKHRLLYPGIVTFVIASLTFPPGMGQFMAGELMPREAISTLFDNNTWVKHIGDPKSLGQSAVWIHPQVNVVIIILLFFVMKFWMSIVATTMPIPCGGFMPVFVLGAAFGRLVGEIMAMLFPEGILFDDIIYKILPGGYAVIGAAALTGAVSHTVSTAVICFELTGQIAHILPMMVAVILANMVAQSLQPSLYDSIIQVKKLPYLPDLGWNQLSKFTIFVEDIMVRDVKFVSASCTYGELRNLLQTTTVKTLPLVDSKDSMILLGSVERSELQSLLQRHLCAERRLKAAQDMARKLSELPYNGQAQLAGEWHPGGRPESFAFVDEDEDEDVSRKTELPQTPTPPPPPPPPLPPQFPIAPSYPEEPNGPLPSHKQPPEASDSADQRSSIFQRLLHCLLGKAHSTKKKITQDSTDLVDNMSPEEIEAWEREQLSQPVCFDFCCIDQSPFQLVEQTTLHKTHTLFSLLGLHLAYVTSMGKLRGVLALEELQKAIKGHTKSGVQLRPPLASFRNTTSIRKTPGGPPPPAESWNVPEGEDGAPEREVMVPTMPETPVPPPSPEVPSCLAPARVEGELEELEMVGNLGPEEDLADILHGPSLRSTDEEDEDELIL
* marks the source's active call; other numbers are inactive results; i = inactive; x = no result shown. An excerpt weighted towards active compounds, which were near 3% of everything screened.

SMILES	TMEM16A act	ANO1 block	Kir21 inh	SR-BI DiI inh	DNA FID counter	SR-BI DiI-HDL act	TMEM16A reconf	HEK293 Ca mobil	Parental YFP cnt	ClC-1 inh
Cc1ccc(C)c(OCC(O)CN2CCC(CN3C(=O)c4cccc5cccc(c45)C3=O)CC2)c1 (stereo unspecified)	i	i	-0.68	60.8	2.8	-60.8	x	x	x	x
C=CCn1c(NC(=O)c2ccccc2Cl)c(C#N)c2nc3ccccc3nc21	i	100*	2.87	31.1	-24.7	-31.2	54.5%*	i	-0.881	-25.5
CN(C)c1ccc(CNn2cnnc2SCC(=O)NC(C)(C)C)cc1	i	i	2.94	-10.6	0.5	10.6	x	x	x	x
Cc1ccccc1C(=O)N1CCC(C(=O)N(C)CC(=O)Nc2cccc(F)c2)CC1	i	i	0.31	-11.4	-30.3	11.4	x	x	x	x
Cc1cc(C)c(S(=O)(=O)NCc2ccncc2)c(C)c1	i	100*	-0.03	-10.0	-2.1	10.0	30.0%*	i	-0.861	-16.0
Cn1c(=O)c2c(nc(N3CCCCCC3)n2Cc2cccc3ccccc23)n(C)c1=O	i	100*	0.33	-16.4	-8.7	16.4	i	i	-0.966	-7.5
O=C(N/N=C/C(Br)=C\c1ccccc1)c1cccs1	i	i	-1.63	x	-10.3	x	x	x	x	x
COc1ccc(C(=O)Nc2ncccc2C)cc1S(=O)(=O)N1CCOCC1	i	i	1.85	-22.6	x	22.6	x	x	x	x
Cn1[nH]cc(C=NC(N)=O)c1=O	i	x	x	-6.3	x	6.3	x	x	x	x
Cc1nc(C(=O)O)sc1C1(C)CC(c2cccc([N+](=O)[O-])c2)=NO1 (stereo unspecified)	i	i	-0.01	13.8	x	-13.8	x	x	x	x
O=C(CN1C(=O)C2CC=CCC2C1=O)NCc1ccc2c(c1)OCO2 (stereo unspecified)	i	25*	x	-10.8	-6.1	10.8	i	i	-0.985	-14.0
O=C(NCCSc1ncc(-c2ccc(F)cc2)[nH]1)c1ccc2c(c1)OCO2	i	i	-1.93	-8.4	x	8.4	x	x	x	x
CCOC(=O)c1sc(-c2ccc(Br)cc2)cc1N	i	i	-0.4	33.7	-2.3	-33.7	x	x	x	x
O=C(CSc1nnc(COc2ccc(Cl)cc2)o1)N1CCCCC1	i	i	1.22	x	-29.2	x	x	x	x	x
CCOc1ccc(OCc2ccc(C(=O)OCc3ccccn3)o2)cc1	i	100*	1.3	-12.2	-31.1	12.2	i	i	-1.02	-4.0
CC(C)C[C@H](NC(=O)OCC1c2ccccc2-c2ccccc21)C(=O)O	i	x	x	13.4	x	-13.4	x	x	x	x
Cc1c(Cc2ccc3c(c2)OCO3)sc(NC(=O)c2ccccc2)c1C(N)=O	i	i	0.15	-10.7	-2.8	10.7	i	i	-1.07	-0.5
Oc1c(C=Nc2ccccc2)sc2ccccc12	i	i	0.25	25.5	2.8	-25.5	x	x	x	x
COc1ccc2[nH]c(C(=O)N/N=C/c3ccccc3OC)cc2c1	i	i	0.54	x	-26.0	x	x	x	x	x
CCOC(=O)c1ccc(-n2[nH]c(-c3ccccc3)cc2=O)cc1	i	100*	2.41	4.5	-5.0	-4.5	i	i	-0.889	-4.0
O=C(Nc1cccc(S(=O)(=O)N2CCCCC2)c1)Nc1ccc(Cl)cc1Cl	i	100*	1.67	53.8	0.4	-53.7	i	i	-0.891	-17.5
CCOC(=O)N1CCc2c(sc(NC(C)=O)c2C(N)=O)C1	i	i	2.32	-0.1	7.4	0.1	i	i	-1.1	-8.5
O=C(O)CC/C(=N/Nc1ccc([N+](=O)[O-])cc1)C(=O)O	i	i	-0.54	x	4.2	x	x	x	x	x
O=C(Nc1ccc(OC(F)(F)F)cc1)C1CCCCN1S(=O)(=O)c1ccccc1 (stereo unspecified)	i	x	x	0.2	x	-0.2	x	x	x	x
COc1cccc(CN2C(=O)C(C)N(C(=O)c3ccccc3)c3ccccc32)c1 (stereo unspecified)	i	25*	-1.51	-2.7	-33.1	2.7	17.0%*	i	-0.864	-14.5
SMILES	TMEM16A act	ANO1 block	Kir21 inh	SR-BI DiI inh	DNA FID counter	SR-BI DiI-HDL act	TMEM16A reconf	HEK293 Ca mobil	Parental YFP cnt	ClC-1 inh
CC(C)(C)c1ccc(S(=O)(=O)N2CCNC(=O)C2)cc1	i	x	x	-7.6	x	7.6	x	x	x	x
CCOc1ccccc1OCCC(=O)OCC(=O)c1ccc[nH]1	i	i	-1.14	-22.6	-11.4	22.6	x	x	x	x
COc1ccc(NC(=O)Cc2nnc(SCC(=O)Nc3ccc(F)cc3)n2C)cc1	i	i	1.27	x	-16.7	x	x	x	x	x
CC(C)CCn1c(O)c(N=NC(=O)Cn2ccc(C(F)(F)F)n2)c2ccccc21	i	i	-0.16	29.6	-1.9	-29.6	x	x	x	x
COc1ccccc1C(=O)Nc1ccnn1C1CCN(C/C=C/c2ccc(F)cc2)CC1	i	i	0.84	10.2	11.7	-10.2	x	x	x	x
C/C=C(/C)C(=O)OC1c2c(ccc3ccc(=O)oc23)OC(C)(C)C1OC(=O)/C(C)=C\C (stereo unspecified)	i	25*	-0.84	9.2	-22.3	-9.2	28.0%*	26.5%*	-1	-16.5
CCOc1cc(NC(=O)C2CC2)c(OCC)cc1NC(=O)c1cc(OC)c(OC)c(OC)c1	i	i	0.55	23.1	-13.7	-23.1	x	x	x	x
CCOc1ccccc1NC(=S)NCCc1ccc(F)cc1	i	i	-5.08	48.1	-8.0	-48.1	x	x	x	x
CCOC(=O)c1sc2nc(C)nc(NCc3ccc(F)cc3)c2c1C	i	100*	0.55	40.9	-19.3	-40.9	i	i	-1.12	-13.0
CC(C)(Oc1ccc(Cl)cc1)C(=O)OCn1nnc2ccccc2c1=O	i	100*	-2.31	4.8	-12.2	-4.8	i	32.0%*	-1.06	-1.0
Cc1cc(NC(=O)c2cc(C(C)C)on2)no1	i	25*	-0.42	14.7	-0.3	-14.7	i	i	-0.96	-7.0
